{"source": "ChEMBL document CHEMBL1139340", "about": "“Synthesis, radiosynthesis, and biological evaluation of carbon-11 and fluorine-18 labeled reboxetine analogues: potential positron emission tomography radioligands for in vivo imaging of the norepinephrine transporter” (J Med Chem, 2009)", "key": {"[1]": {"biological_target": "Sodium-dependent noradrenaline transporter (Homo sapiens, UniProt P23975)", "sequence (P23975 whole entry)": "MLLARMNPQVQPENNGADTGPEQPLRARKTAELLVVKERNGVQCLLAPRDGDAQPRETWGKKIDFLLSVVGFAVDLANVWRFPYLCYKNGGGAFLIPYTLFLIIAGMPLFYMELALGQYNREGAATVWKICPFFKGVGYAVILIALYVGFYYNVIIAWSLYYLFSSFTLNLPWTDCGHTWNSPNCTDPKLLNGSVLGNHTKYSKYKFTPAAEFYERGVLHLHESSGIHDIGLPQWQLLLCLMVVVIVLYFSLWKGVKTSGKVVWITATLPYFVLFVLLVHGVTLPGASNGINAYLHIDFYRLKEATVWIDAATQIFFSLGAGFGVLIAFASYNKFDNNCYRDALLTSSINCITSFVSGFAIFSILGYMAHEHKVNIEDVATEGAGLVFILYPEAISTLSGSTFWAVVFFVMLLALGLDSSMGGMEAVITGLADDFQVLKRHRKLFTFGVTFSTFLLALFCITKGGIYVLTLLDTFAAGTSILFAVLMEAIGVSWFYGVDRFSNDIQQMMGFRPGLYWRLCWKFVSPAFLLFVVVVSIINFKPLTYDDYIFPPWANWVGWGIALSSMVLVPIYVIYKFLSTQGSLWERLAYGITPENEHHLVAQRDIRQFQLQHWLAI", "assay": "Displacement of [3H]nisoxetine from human NET receptor expressed in HEK293 cells", "type": "cell-based"}, "[2]": {"biological_target": "Sodium-dependent dopamine transporter (Homo sapiens, UniProt Q01959)", "sequence (Q01959 whole entry)": "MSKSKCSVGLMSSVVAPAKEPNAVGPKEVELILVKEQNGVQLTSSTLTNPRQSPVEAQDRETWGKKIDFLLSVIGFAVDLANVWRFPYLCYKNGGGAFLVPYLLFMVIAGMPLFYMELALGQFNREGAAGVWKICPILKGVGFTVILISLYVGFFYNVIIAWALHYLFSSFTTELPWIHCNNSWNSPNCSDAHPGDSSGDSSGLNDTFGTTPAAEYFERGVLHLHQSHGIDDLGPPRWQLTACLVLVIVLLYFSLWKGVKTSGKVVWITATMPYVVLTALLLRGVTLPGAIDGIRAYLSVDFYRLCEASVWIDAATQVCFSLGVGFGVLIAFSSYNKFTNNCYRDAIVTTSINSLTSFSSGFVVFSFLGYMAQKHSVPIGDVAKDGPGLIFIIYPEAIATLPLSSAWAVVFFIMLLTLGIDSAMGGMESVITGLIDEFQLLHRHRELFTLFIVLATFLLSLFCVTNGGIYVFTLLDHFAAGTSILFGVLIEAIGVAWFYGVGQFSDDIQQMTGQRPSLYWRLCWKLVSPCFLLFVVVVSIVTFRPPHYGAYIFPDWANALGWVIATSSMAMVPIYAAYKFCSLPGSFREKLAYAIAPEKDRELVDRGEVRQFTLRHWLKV", "assay": "Displacement of [125I]RTI-55 from human DAT receptor expressed in canine kidney cells", "type": "cell-based", "in_short": "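Competition binding against [¹²⁵I]RTI-55 in canine kidney cells stably transfected with human DAT. Ki in nM, geometric mean ± SD of at least three separate experiments, each run in triplicate.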"}, "[3]": {"assay": "Lipophilicity, log P at pH 7.4", "type": "physicochemical", "settings": "buffer", "in_short": "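Radiotracer (~5–10 μCi) in 2 mL 1-octanol plus 2 mL 0.02 M sodium phosphate buffer, pH 7.4. Vortexed 10 min at room temperature, centrifuged 5 min. 0.5 mL of each layer gamma-counted and decay corrected. log P = log(octanol counts/buffer counts), done three times and averaged.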"}, "Homo sapiens [4]": {"species_on_record": "Homo sapiens", "assay": "Selectivity for human NET over human SERT", "in_short": "(§1)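 Competition binding in stably transfected cells expressing human transporters: NET vs [3H]nisoxetine and SERT vs [3H]citalopram in HEK-293 cells; DAT vs [125I]RTI-55 in canine kidney cells. Ki as geometric mean of at least three experiments in triplicate; selectivity as ratio of SERT or DAT Ki to NET Ki.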"}, "[5]": {"biological_target": "Sodium-dependent serotonin transporter (Homo sapiens, UniProt P31645)", "sequence (P31645 whole entry)": "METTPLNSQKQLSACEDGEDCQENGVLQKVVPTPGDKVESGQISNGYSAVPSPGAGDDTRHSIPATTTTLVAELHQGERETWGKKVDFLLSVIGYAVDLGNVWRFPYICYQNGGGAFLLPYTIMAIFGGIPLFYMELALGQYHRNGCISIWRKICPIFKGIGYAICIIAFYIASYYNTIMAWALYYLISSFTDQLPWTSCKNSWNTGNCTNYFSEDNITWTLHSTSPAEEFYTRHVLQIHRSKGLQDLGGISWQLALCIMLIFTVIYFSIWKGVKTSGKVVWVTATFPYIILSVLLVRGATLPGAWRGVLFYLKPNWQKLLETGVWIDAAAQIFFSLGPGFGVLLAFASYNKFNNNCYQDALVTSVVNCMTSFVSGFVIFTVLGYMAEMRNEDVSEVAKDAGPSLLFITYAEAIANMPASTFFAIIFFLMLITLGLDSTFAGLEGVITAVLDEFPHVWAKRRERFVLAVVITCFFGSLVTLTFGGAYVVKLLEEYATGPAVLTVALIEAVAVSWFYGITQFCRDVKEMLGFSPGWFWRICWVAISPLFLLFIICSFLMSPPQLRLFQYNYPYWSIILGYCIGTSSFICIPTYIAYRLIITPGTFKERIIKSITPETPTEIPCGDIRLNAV", "assay": "Displacement of [3H]citalopram from human SERT receptor expressed in HEK293 cells", "type": "cell-based", "in_short": "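Competition binding against [³H]citalopram in HEK-293 cells stably transfected with human SERT. Ki in nM, geometric mean ± SD of at least three separate experiments, each run in triplicate.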"}, "Homo sapiens [6]": {"species_on_record": "Homo sapiens", "assay": "Selectivity for human NET over human DAT", "in_short": "as §1"}}, "data": [{"molecule": "Cc1ccccc1O[C@@H](c1ccccc1)[C@@H]1CNCCO1", "values": [{"measurement": "Ki", "setting": "[1]", "result": 1.02, "unit": "nM"}, {"measurement": "Ki", "setting": "[2]", "result": 327, "unit": "nM"}, {"measurement": "logD", "setting": "[3]", "result": 2.04}, {"measurement": "Ratio Ki", "setting": "Homo sapiens [4]", "result": 92}, {"measurement": "Ki", "setting": "[5]", "result": 93, "unit": "nM"}, {"measurement": "Ratio Ki", "setting": "Homo sapiens [6]", "result": 321}]}, {"molecule": "COc1ccccc1O[C@@H](c1ccccc1)[C@@H]1CNCCO1", "values": [{"measurement": "Ki", "setting": "[2]", "result": "> 2000", "unit": "nM"}, {"measurement": "Ratio Ki", "setting": "Homo sapiens [4]", "result": 195}]}]}
